Experiment [1] concerns Pseudomonas aeruginosa. The experiment can be described thus: Antibacterial activity against Pseudomonas aeruginosa ATTC 27853 at MIC after 3 to 4 days by disc diffusion method. It is filed as functional. The essentials:
(§1)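 Agar well diffusion: seeded agar plates dried 1 h at 37 °C, wells punched and filled with test compound at MIC level in DMSO; DMSO solvent control. Plates in triplicate, kept at 37 °C for 3–4 days; zone of inhibition read.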

Experiment [2] relates to Escherichia coli. Kind of experiment: Antibacterial activity against Escherichia coli ATTC 25922 after 16 to 18 hrs by serial dilution method. It is filed as functional. In a few lines: (§2)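 Serial drug dilutions in Mueller-Hinton broth adjusted to pH 5.0 with phosphate buffer, inoculated with standardized bacterial suspension, incubated 16–18 h at 37 °C; MIC taken as lowest concentration without conspicuous growth.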

Experiment [3] concerns Escherichia coli. Kind of experiment: Antibacterial activity against Escherichia coli ATTC 25922 at MIC after 3 to 4 days by disc diffusion method. The format is functional. In a few lines:
as §1

Experiment [4] relates to Staphylococcus aureus. Kind of experiment: Antibacterial activity against Staphylococcus aureus ATTC 25923 after 16 to 18 hrs by serial dilution method. It is filed as functional. In a few lines: as §2
Experiment [5] has as its system Aspergillus fumigatus. The experiment can be described thus: Antifungal activity against Aspergillus fumigatus NCIM 902 by serial plate dilution method. It is filed as functional.
The subject of experiment [6] is Aspergillus flavus. The experiment can be described thus: Antifungal activity against Aspergillus flavus NCIM 524 by serial plate dilution method. It is filed as functional.
The subject of experiment [7] is Klebsiella pneumoniae. Kind of experiment: Antibacterial activity against recultured Klebsiella pneumoniae after 16 to 18 hrs by serial dilution method. It is filed as functional. The essentials:
as §2

Experiment [8] relates to Radical scavenging activity. Kind of experiment: Antioxidant activity of the compound assessed as DPPH radical scavenging activity at 800 ug/ml after 20 mins. It is filed as functional. The essentials:
(§3)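 Compound dissolved in methylene dichloride at the stated concentration, mixed with 4 mL 0.1 mM methanolic DPPH, held 20 min at ambient temperature; absorbance read at 517 nm. Scavenging % = (A_DPPH − A_test)/A_DPPH × 100. Triplicate; ascorbic acid positive control.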

Experiment [9] concerns Aspergillus flavus. Kind of experiment: Antifungal activity against Aspergillus flavus NCIM 524 at MIC after 3 to 4 days. The format is functional.
A further experiment has as its system Rattus norvegicus. The experiment can be described thus: Antiinflammatory activity rat assessed as reduction of carrageenan-induced paw oedema at 100 mg/kg, po administered 30 mins before carrageenan challenge measured after 60 to 180 mins. More on the design: dose 100 mg/kg. The format is functional, organism-based. The essentials:
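Rats randomly assigned, 100 mg/kg orally as suspension in 1% carboxymethyl cellulose, 30 min before carrageenan injected into right hind paw. Paw thickness measured with vernier callipers at 60, 120 and 180 min. Diclofenac reference; mean ± SEM, n = 6, vs vehicle control.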
For orientation: The carrageenan paw model is a standard test of acute inflammation.

Experiment [10] concerns Radical scavenging activity. The experiment can be described thus: Antioxidant activity of the compound assessed as DPPH radical scavenging activity at 200 ug/ml after 20 mins. It is filed as functional. In a few lines:
as §3
For orientation: Loss of DPPH colour is used to gauge radical scavenging.

Experiment [11] relates to Mus musculus. Kind of experiment: Analgesic activity Wistar albino mouse assessed as tail withdrawal latency time at 100 mg/kg, po administered by intragastric tube after 120 mins (reference value: 1.363 +/- 0.1297 sec). The format is functional.
Experiment [12] concerns Trichophyton mentagrophytes. Kind of experiment: Antifungal activity against recultured Trichophyton mentagrophytes by serial plate dilution method. It is filed as functional.
Experiment [13] concerns Aspergillus fumigatus. The experiment can be described thus: Antifungal activity against Aspergillus fumigatus NCIM 902 at MIC after 3 to 4 days. The format is functional.
Experiment [14] concerns Mus musculus. Kind of experiment: Analgesic activity Wistar albino mouse assessed as tail withdrawal latency time at 100 mg/kg, po administered by intragastric tube after 180 mins (reference value: 1.363 +/- 0.1297 sec). It is filed as functional.
For experiment [15], the system named is Radical scavenging activity. The experiment can be described thus: Antioxidant activity of the compound assessed as DPPH radical scavenging activity at 400 ug/ml after 20 mins. It is filed as functional. In a few lines:
as §3

Experiment [16] deals with Staphylococcus aureus. The experiment can be described thus: Antibacterial activity against Staphylococcus aureus ATTC 25923 at MIC after 3 to 4 days by disc diffusion method. It is filed as functional. The essentials:
as §1
(In general: Agar diffusion results depend on both activity and mobility in agar.)

Experiment [17] concerns Trichophyton mentagrophytes. Kind of experiment: Antifungal activity against recultured Trichophyton mentagrophytes at MIC after 3 to 4 days. The format is functional.
Experiment [18] has as its system Pseudomonas aeruginosa. The experiment can be described thus: Antibacterial activity against Pseudomonas aeruginosa ATTC 27853 after 16 to 18 hrs by serial dilution method. It is filed as functional. In a few lines: as §2
In experiment [19] the test system is Mus musculus. The experiment can be described thus: Analgesic activity Wistar albino mouse assessed as tail withdrawal latency time at 100 mg/kg, po administered by intragastric tube after 60 mins (reference value: 1.363 +/- 0.1297 sec). It is filed as functional.
Experiment [20] relates to Talaromyces marneffei. Kind of experiment: Antifungal activity against recultured Penicillium marneffei by serial plate dilution method. It is filed as functional.
For experiment [21], the system named is Talaromyces marneffei. The experiment can be described thus: Antifungal activity against recultured Penicillium marneffei at MIC after 3 to 4 days. It is filed as functional.
Experiment [22] relates to Klebsiella pneumoniae. Kind of experiment: Antibacterial activity against recultured Klebsiella pneumoniae at MIC after 3 to 4 days by disc diffusion method. The format is functional. The essentials: as §1

Each structure is given as a SMILES string. ≈ marks a conversion by molar mass, not a printed value. Calls of active or inactive are those of the source. No cut-off for these calls is given here.

The MIC is the lowest concentration found to suppress growth. A low value points to inhibition by little substance. As a reminder, the inhibition is the drop in the measured response relative to a control, in per cent.

As for `COc1ccc(Br)c(-c2nnc3n2NC(c2ccc(Cl)cc2)S3)c1` (stereo unspecified), the “diameter of the inhibition zone (DIZ)” value with Pseudomonas aeruginosa [1] is 16 mm; in the experiment on Escherichia coli [3], 16 mm; in the experiment on Aspergillus flavus [9], 16 mm; with Aspergillus fumigatus [13], 16 mm; in the experiment on Staphylococcus aureus [16], 11 mm; in experiment [17], 16 mm. Besides, the “diameter of the inhibition zone (DIZ)” value is on record as 11 mm in the experiment on Talaromyces marneffei [21] and 16 mm with Klebsiella pneumoniae [22]. Besides, the MIC with Escherichia coli [2] worked out at 14.8 µM (≈ 6.25 µg/mL); in the experiment with Staphylococcus aureus [4], 29.5 µM (≈ 12.5 µg/mL); against Aspergillus fumigatus [5] it was 16.1 µM (≈ 6.8 µg/mL); against Aspergillus flavus [6] it was 16.1 µM (≈ 6.8 µg/mL); with Klebsiella pneumoniae [7], 14.8 µM (≈ 6.25 µg/mL); in [12], 16.1 µM (≈ 6.8 µg/mL). Besides, the minimum inhibitory concentration (MIC) against Pseudomonas aeruginosa [18] is 14.8 µM (≈ 6.25 µg/mL); against Talaromyces marneffei [20], 16.1 µM (≈ 6.8 µg/mL). Further, the inhibition in experiment [8] was 63.4%; in experiment [10], 42.3%; in [15], 48.1%. The outcome with Rattus norvegicus was Active. In addition, the Time is 3.563 s in the experiment with Mus musculus [11], 2.425 s in the experiment with Mus musculus [14] and 3.675 s in the experiment on Mus musculus [19].

As for `COc1ccc(Br)c(-c2n[nH]c(=S)n2N)c1`, the “diameter of the inhibition zone (DIZ)” value in the experiment with Pseudomonas aeruginosa [1] was 11 mm; in the experiment on Escherichia coli [3], 16 mm; with Aspergillus flavus [9], 16 mm; in the experiment on Aspergillus fumigatus [13] it was 16 mm; in the experiment with Staphylococcus aureus [16], 11 mm; in [17] it was 16 mm. The “diameter of the inhibition zone (DIZ)” value in the experiment on Talaromyces marneffei [21] and with Klebsiella pneumoniae [22] was 16 mm in each case. In addition, the minimal inhibitory concentration (MIC) is 20.8 µM (≈ 6.25 µg/mL) with Escherichia coli [2]; 41.5 µM (≈ 12.5 µg/mL) in the experiment with Staphylococcus aureus [4]; 20.8 µM (≈ 6.25 µg/mL) in the experiment on Aspergillus fumigatus [5]; 20.8 µM (≈ 6.25 µg/mL) against Aspergillus flavus [6]; 20.8 µM (≈ 6.25 µg/mL) against Klebsiella pneumoniae [7]; 20.8 µM (≈ 6.25 µg/mL) in experiment [12]. In addition, the MIC with Pseudomonas aeruginosa [18] was determined as 41.5 µM (≈ 12.5 µg/mL); against Talaromyces marneffei [20] it was 20.8 µM (≈ 6.25 µg/mL). Besides, the inhibition in [8] amounted to 67.5%; in experiment [10] it was 52.7%; in experiment [15] it was 56.8%. For the same compound, in the experiment on Rattus norvegicus, the outcome was Active. Moreover, the Time is 3.388 s in the experiment on Mus musculus [11], 2.338 s with Mus musculus [14] and 3.463 s in the experiment with Mus musculus [19].
